Where a chain is given by its changes, count along the chain named.

One data set concerns the target T1, LasR T75V (Pseudomonas aeruginosa, UniProt P25084, T75V).
T1 sequence (P25084 1-239 T75V): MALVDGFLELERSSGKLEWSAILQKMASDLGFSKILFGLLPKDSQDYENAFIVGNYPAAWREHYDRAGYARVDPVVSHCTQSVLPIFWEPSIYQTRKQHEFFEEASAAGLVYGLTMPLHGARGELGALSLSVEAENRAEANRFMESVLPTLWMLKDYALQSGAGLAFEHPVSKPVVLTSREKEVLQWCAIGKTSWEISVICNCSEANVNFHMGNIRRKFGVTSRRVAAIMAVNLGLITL
The experiment in a line: E. coli lasB-lux reporter assay, LasR T75V. To be noted: read-out: EC50 in the plasB-lux assay; LasR T75V; NR = non-responsive. Type of data set: cell-based.

The target of the next data set is T2, LasR Y93F (Pseudomonas aeruginosa, UniProt P25084, Y93F).
T2 sequence (P25084 1-239 Y93F): T1 sequence (P25084 1-239 T75V) with V75T, Y93F
The experiment in a line: E. coli lasB-lux reporter assay, LasR Y93F. Type of data set: cell-based. To be noted: read-out: EC50 in the plasB-lux assay; LasR Y93F; NR = non-responsive. In general terms: A reporter such as luciferase makes a cellular process visible.

In the next data set the target is T3, LasR A127W (Pseudomonas aeruginosa, UniProt P25084, A127W).
T3 sequence (P25084 1-239 A127W): T1 sequence (P25084 1-239 T75V) with V75T, A127W
The data set is described as follows: E. coli lasB-lux reporter assay, LasR A127W. To be noted: read-out: EC50 in the plasB-lux assay, NR = non-responsive. Type of data set: cell-based.

In another data set the target is T4, LasR T75V/Y93F (Pseudomonas aeruginosa, UniProt P25084, T75V/Y93F).
T4 sequence (P25084 1-239 T75V/Y93F): T1 sequence (P25084 1-239 T75V) with Y93F
The experiment in a line: E. coli lasB-lux reporter assay, LasR T75V/Y93F. The data set is classed as cell-based. Conditions: read-out: EC50 in the plasB-lux assay; LasR T75V/Y93F.

The next data set has as its target T5, LasR Y93F/A127W (Pseudomonas aeruginosa, UniProt P25084, A127W/Y93F).
T5 sequence (P25084 1-239 Y93F/A127W): T1 sequence (P25084 1-239 T75V) with V75T, Y93F, A127W
The data set is described as follows: E. coli lasB-lux reporter assay, LasR Y93F/A127W. To be noted: read-out: EC50 in the plasB-lux assay; LasR Y93F/A127W; NR = non-responsive. The data set is classed as cell-based.

The target of a further data set is T6, LasR T75V/Y93F/A127W (Pseudomonas aeruginosa, UniProt P25084, A127W/T75V/Y93F).
T6 sequence (P25084 1-239 T75V/Y93F/A127W): T1 sequence (P25084 1-239 T75V) with Y93F, A127W
The experiment in a line: E. coli lasB-lux reporter assay, LasR T75V/Y93F/A127W. Type of data set: cell-based. To be noted: read-out: EC50 in the plasB-lux assay; LasR T75V/Y93F/A127W; NR = non-responsive.

The next data set has as its target T7, WT LasR LBD (Pseudomonas aeruginosa, UniProt P25084).
T7 sequence (P25084 1-173 limits assumed): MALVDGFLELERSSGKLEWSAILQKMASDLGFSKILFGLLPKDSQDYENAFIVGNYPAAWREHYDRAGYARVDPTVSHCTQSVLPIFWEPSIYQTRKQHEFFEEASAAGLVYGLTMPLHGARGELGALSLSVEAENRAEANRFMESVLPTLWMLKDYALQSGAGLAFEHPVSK
The experiment in a line: Protein solubility assay, WT LasR LBD produced in E. coli. The data set is classed as cell-based. To be noted: induction at 25°C; 10 μM compound. Put shortly: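 E. coli BL21(DE3) with plasmid-borne 6xHis-WT LasR LBD were grown overnight, diluted 1:500 in LB with ampicillin and grown to OD600 0.5. Cells were induced with 1 mM IPTG plus test compound at 10 μM final, then shaken 4 h at 25°C or 37°C. Whole-cell lysate and soluble fractions were compared by band intensity. Fraction soluble = soluble band / whole-cell lysate band.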

For the next data set, the system named is luciferase. The data set is described as follows: Off-target inhibition of luciferase in the E. coli lasB-lux reporter strain. The data set is classed as cell-based. To be noted: high concentrations (>10 μM).
A further data set relates to pyocyanin production. To be noted: cited from earlier work.
Another data set relates to LasR. Conditions: cited from earlier work.

What is called EC50 is the concentration that produces a half-maximal response. “meta-bromo-thiolactone [mBTL, reference compound]”: the EC50 is 6 nM on LasR T75V; 10 nM on LasR Y93F; 60 nM at LasR A127W; 10 nM at LasR T75V/Y93F; 9 nM on LasR Y93F/A127W; 10 nM on LasR T75V/Y93F/A127W. Moreover, the “soluble WT LasR LBD” value at WT LasR LBD was “yielded soluble WT LasR LBD”. The “off-target inhibition of luciferase” value in the data set on luciferase was “caused off-target inhibition of luciferase”. In the data set with pyocyanin production, the effect on pyocyanin entry is recorded as “inhibiting pyocyanin”. In addition, the “activity on LasR” value with LasR is “is a LasR agonist”.

The values above are taken from article PMC6601336 (ACS chemical biology, 2019).
